Results from different studies.
Protocols differ between the studies behind these lines.
Read-out: cell growth or viability

Structure (SMILES)	cell line	assay	setting	IC50
CC1=CC(=O)C(C(C)C)=CC1=O	FR2	SRB	48 h	< 100 µM
Cc1c(C)c2c(c(C)c1O)CCC(C)(COc1ccc(CC3SC(=O)NC3=O)cc1)O2 (stereo not shown)	THLE-2	MTT	–	16.3 µM
Cc1cc2c(C(N)=O)cccc2n1-c1nc2c(c(NCc3ccccc3)n1)CCCN2	MM1.S	–	72 h	0.7 µM
CN(C)C(=O)Nc1nc2c(Cl)cc(Cl)cc2c(=O)n1-c1ccccc1	SW480	MTT	48 h	> 200 µM
O=C(NO)c1ccc(Cn2cnc3c(Nc4ccc(Cl)cc4)ncnc32)cc1	MM1.S	MTT	72 h	2.64 µM
C#Cc1cccc(Nc2ncnc3cc(OCCOC)c(OCCOC)cc23)c1	SW480	MTT	48 h	11.2 µM
COc1cccc2c1C(=O)c1c(O)c3c(c(O)c1C2=O)C[C@@](O)(C(=O)CO)C[C@@H]3O[C@H]1C[C@H](N)[C@H](O)[C@H](C)O1	SW480	MTT	24 h	0.79 µM
COc1cccc2c1C(=O)c1c(O)c3c(c(O)c1C2=O)C[C@@](O)(C(=O)CO)C[C@@H]3O[C@H]1C[C@H](N)[C@H](O)[C@H](C)O1	SW480	MTT	72 h	0.75 µM
C=C1CC[C@@H]2[C@](C)(CO)[C@H](O)CC[C@@]2(C)[C@@H]1C/C=C1/C(=O)OC[C@H]1O	SW480	MTT	24 h	5.08 µM
COc1ccc(Nc2ncnc3c2ncn3Cc2ccc(C(=O)Nc3ccccc3N)cc2)cc1	MM1.S	MTT	72 h	15.8 µM
CC1(P2(=O)CCCCC2)C=CCC=C1	SW480	MTT	72 h	> 100 µM
NNc1nc2c(Cl)cc(Cl)cc2c(=O)n1-c1ccccc1	SW480	MTT	48 h	> 200 µM
CN1CCC(NC2CCc3[nH]c4c(C(N)=O)ccc(-c5ccccc5Cl)c4c3C2)CC1 (stereo not shown)	HGC-27	–	96 h	0.00961 µM
Cc1ccc(NNc2nc3ccc(Br)cc3c(=O)n2-c2ccccc2)cc1	SW480	MTT	48 h	85.4 µM
CC1(P2(=O)CCCCC2)CCCCC1	SW480	MTT	72 h	> 100 µM
Cc1cc(Nc2ncnc3ccc(NC4=NC(C)(C)CO4)cc23)ccc1Oc1ccn2ncnc2c1	NCI-N87	ATP luminescence	–	0.0898 µM
O=c1c2cc(Cl)cc(Cl)c2nc(NNc2cccc(Cl)c2)n1-c1ccccc1	SW480	MTT	48 h	> 200 µM
O=C(NO)c1ccc(Cn2cnc3c(Nc4cccc([N+](=O)[O-])c4)ncnc32)cc1	MM1.S	MTT	72 h	1.56 µM
O=C(NO)Nc1nc2c(Cl)cc(Cl)cc2c(=O)n1-c1ccccc1	SW480	MTT	48 h	> 200 µM
O=C(NO)c1ccc(Cn2cnc3c(Nc4ccc(Br)cc4F)ncnc32)cc1	MM1.S	MTT	72 h	1.87 µM
NNc1nc2c(Cl)cc(Cl)cc2c(=O)n1-c1ccc(Cl)cc1	SW480	MTT	48 h	> 200 µM
CS(=O)(=O)CCNCc1ccc(-c2ccc3ncnc(Nc4ccc(OCc5cccc(F)c5)c(Cl)c4)c3c2)o1	NCI-N87	ATP luminescence	–	0.0572 µM
